The record followed here is ChEMBL document CHEMBL4610084, “Antibacterial and ATP Synthesis Modulating Compounds from Salvia tingitana” (2020).

≈ marks a conversion by molar mass, not a printed value.

Usually MIC stands for the smallest concentration in the dilution series that meets the test's criterion for growth inhibition. A higher MIC goes with a less susceptible organism.

The first assay deals with Staphylococcus capitis. Put plainly: Antibacterial activity against Methicillin-resistant Staphylococcus capitis MB71 after 24 hrs by microdilution assay. In kind it is functional. The note with it: MB71, 24 h. The essentials:
(§1)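 Broth microdilution MIC, run as in an earlier cited report. Strains are clinical isolates identified by standard methods and MALDI-TOF; E. faecalis MB19 and MB51 are Ligurian seawater isolates. Highest concentration tested was 128 μg/mL. MICs are given in μg/mL and μM, with oxacillin and vancomycin as reference antibiotics.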
(Dilution methods test growth across graded concentrations, often in twofold steps.)
For `COC(=O)[C@]1(C)CCC[C@]2(C)[C@H]3CCC(C)(/C=C/c4occc4C)O[C@]3(C)CC[C@H]21` (some centres not stated), 155 µM (≈ 64.3 µg/mL) was the least that counted as inhibitory (MIC).

The subject of another assay is Staphylococcus hominis. Put plainly: Antibacterial activity against Methicillin-resistant Staphylococcus hominis MB124 after 24 hrs by microdilution assay. It is filed as functional. The conditions noted are these: MB124, 24 h. The essentials: as §1
In turn, `COC(=O)[C@]1(C)CCC[C@]2(C)[C@H]3CCC(C)(/C=C/c4occc4C)O[C@]3(C)CC[C@H]21` (some centres not stated) had a minimum inhibitory concentration (MIC) of 309 µM (≈ 128 µg/mL).

The next assay concerns Enterococcus gallinarum. Description: Antibacterial activity against Vancomycin resistant Enterococcus gallinarum MB111 after 24 hrs by microdilution assay. The conditions noted are these: MB111, 24 h. In kind it is functional. The gist of the method:
as §1
`COC(=O)[C@]1(C)CCC[C@]2(C)[C@H]3CCC(C)(/C=C/c4occc4C)O[C@]3(C)CC[C@H]21` (some centres not stated) returned a minimal inhibitory concentration (MIC) of 309 µM (≈ 128 µg/mL).

A further assay has as its system Staphylococcus lugdunensis. Description: Antibacterial activity against Staphylococcus lugdunensis MB96 after 24 hrs by microdilution assay. It is filed as functional. The note with it: MB96, 24 h. The gist of the method:
(§2)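 Broth microdilution MIC against clinical or seawater-isolated strains (identified by standard procedures and MALDI-TOF), with compound solutions and testing as in earlier work. MIC reported in μg/mL and μM.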
The compound `COC(=O)[C@]1(C)CCC[C@]2(C)[C@H]3CCC(C)(/C=C/c4occc4C)O[C@]3(C)CC[C@H]21` (some centres not stated) displayed an MIC above 128 mg/L.

For a further assay, the system named is Enterococcus faecalis. Put plainly: Antibacterial activity against Vancomycin resistant Enterococcus faecalis MB1 after 24 hrs by microdilution assay. In kind it is functional. The conditions noted are these: MB1, 24 h. The essentials:
as §1
For `COC(=O)[C@]1(C)CCC[C@]2(C)[C@H]3CCC(C)(/C=C/c4occc4C)O[C@]3(C)CC[C@H]21` (some centres not stated), the MIC is above 128 mg/L.

A further assay deals with Enterococcus avium. Description: Antibacterial activity against Enterococcus avium MB119 after 24 hrs by microdilution assay. In kind it is functional. The note with it: MB119, 24 h. The essentials: as §2
In turn, `COC(=O)[C@]1(C)CCC[C@]2(C)[C@H]3CCC(C)(/C=C/c4occc4C)O[C@]3(C)CC[C@H]21` (some centres not stated) came in with a minimum inhibitory concentration (MIC) above 128 mg/L.

A further assay has as its system Staphylococcus warneri. Description: Antibacterial activity against Methicillin-resistant Staphylococcus warneri MB74 after 24 hrs by microdilution assay. It is filed as functional. The note with it: MB74, 24 h. The essentials: as §1
`COC(=O)[C@]1(C)CCC[C@]2(C)[C@H]3CCC(C)(/C=C/c4occc4C)O[C@]3(C)CC[C@H]21` (some centres not stated) came in with an MIC of 309 µM (≈ 128 µg/mL).

In a further assay the test system is Staphylococcus saprophyticus. Description: Antibacterial activity against Staphylococcus saprophyticus MB41 after 24 hrs by microdilution assay. In kind it is functional. The conditions noted are these: MB41, 24 h. The gist of the method:
as §2
`COC(=O)[C@]1(C)CCC[C@]2(C)[C@H]3CCC(C)(/C=C/c4occc4C)O[C@]3(C)CC[C@H]21` (some centres not stated) registered a minimal inhibitory concentration (MIC) of 309 µM (≈ 128 µg/mL).

The next assay deals with Staphylococcus simulans. Put plainly: Antibacterial activity against Staphylococcus simulans MB94 after 24 hrs by microdilution assay. In kind it is functional. The conditions noted are these: MB94, 24 h. The gist of the method:
as §2
On to `COC(=O)[C@]1(C)CCC[C@]2(C)[C@H]3CCC(C)(/C=C/c4occc4C)O[C@]3(C)CC[C@H]21` (some centres not stated), for which the MIC was above 128 mg/L.

A further assay relates to Staphylococcus epidermidis. Put plainly: Antibacterial activity against Methicillin-resistant Staphylococcus epidermidis MB169 after 24 hrs by microdilution assay. It is filed as functional. The conditions noted are these: MB169, 24 h. The essentials: as §1
The compound `COC(=O)[C@]1(C)CCC[C@]2(C)[C@H]3CCC(C)(/C=C/c4occc4C)O[C@]3(C)CC[C@H]21` (some centres not stated) displayed an MIC of 155 µM (≈ 64.3 µg/mL).

In the next assay the test system is Enterococcus faecium. Description: Antibacterial activity against Enterococcus faecium MB2 after 24 hrs by microdilution assay. In kind it is functional. The conditions noted are these: MB2, 24 h. The essentials: as §2
With `COC(=O)[C@]1(C)CCC[C@]2(C)[C@H]3CCC(C)(/C=C/c4occc4C)O[C@]3(C)CC[C@H]21` (some centres not stated), the lowest concentration to inhibit growth (MIC) was 309 µM (≈ 128 µg/mL).

The next assay concerns Staphylococcus aureus. Description: Antibacterial activity against Methicillin-resistant Staphylococcus aureus MB18 after 24 hrs by microdilution assay. The conditions noted are these: MB18, 24 h. In kind it is functional. The essentials: as §1
`COC(=O)[C@]1(C)CCC[C@]2(C)[C@H]3CCC(C)(/C=C/c4occc4C)O[C@]3(C)CC[C@H]21` (some centres not stated): the minimal inhibitory concentration (MIC) was determined as 309 µM (≈ 128 µg/mL).

The test system of the next assay is Enterococcus durans. Description: Antibacterial activity against Enterococcus durans MB113 after 24 hrs by microdilution assay. The conditions noted are these: MB113, 24 h. In kind it is functional. The gist of the method:
as §2
Regarding `COC(=O)[C@]1(C)CCC[C@]2(C)[C@H]3CCC(C)(/C=C/c4occc4C)O[C@]3(C)CC[C@H]21` (some centres not stated), the minimal inhibitory concentration (MIC) is above 128 mg/L.

A further assay has as its system Enterococcus faecalis. Description: Antibacterial activity against Vancomycin resistant Enterococcus faecalis MB19 after 24 hrs by microdilution assay. It is filed as functional. The note with it: MB19, 24 h. The gist of the method: as §1
In turn, `COC(=O)[C@]1(C)CCC[C@]2(C)[C@H]3CCC(C)(/C=C/c4occc4C)O[C@]3(C)CC[C@H]21` (some centres not stated) came in with an MIC of 309 µM (≈ 128 µg/mL).

The next assay relates to Enterococcus faecalis. Description: Antibacterial activity against Vancomycin resistant Enterococcus faecalis MB51 after 24 hrs by microdilution assay. The conditions noted are these: MB51, 24 h. It is filed as functional. The essentials:
as §1
Consider `COC(=O)[C@]1(C)CCC[C@]2(C)[C@H]3CCC(C)(/C=C/c4occc4C)O[C@]3(C)CC[C@H]21` (some centres not stated), for which the MIC was 309 µM (≈ 128 µg/mL).

The subject of another assay is Enterococcus faecium. Description: Antibacterial activity against Enterococcus faecium MB152 after 24 hrs by microdilution assay. The note with it: MB152, 24 h. It is filed as functional. The gist of the method: as §2
Turning to `COC(=O)[C@]1(C)CCC[C@]2(C)[C@H]3CCC(C)(/C=C/c4occc4C)O[C@]3(C)CC[C@H]21` (some centres not stated), the MIC is above 128 mg/L.

A further assay has as its system Enterococcus faecalis. Put plainly: Antibacterial activity against Enterococcus faecalis MB76 after 24 hrs by microdilution assay. In kind it is functional. The conditions noted are these: MB76, 24 h. The gist of the method: as §1
In turn, `COC(=O)[C@]1(C)CCC[C@]2(C)[C@H]3CCC(C)(/C=C/c4occc4C)O[C@]3(C)CC[C@H]21` (some centres not stated) registered an MIC of 309 µM (≈ 128 µg/mL).

Another assay has as its system Staphylococcus epidermidis. Description: Antibacterial activity against Methicillin-resistant Staphylococcus epidermidis MB165 after 24 hrs by microdilution assay. The note with it: MB165, 24 h. In kind it is functional. The gist of the method:
as §1
`COC(=O)[C@]1(C)CCC[C@]2(C)[C@H]3CCC(C)(/C=C/c4occc4C)O[C@]3(C)CC[C@H]21` (some centres not stated) showed a minimal inhibitory concentration (MIC) of 309 µM (≈ 128 µg/mL).

Another assay relates to Enterococcus faecium. Put plainly: Antibacterial activity against Enterococcus faecium MB3 after 24 hrs by microdilution assay. In kind it is functional. The conditions noted are these: MB3, 24 h. The gist of the method: as §2
`COC(=O)[C@]1(C)CCC[C@]2(C)[C@H]3CCC(C)(/C=C/c4occc4C)O[C@]3(C)CC[C@H]21` (some centres not stated) displayed an MIC of 309 µM (≈ 128 µg/mL).

Another assay deals with Staphylococcus aureus. Description: Antibacterial activity against Methicillin-resistant Staphylococcus aureus MB188 after 24 hrs by microdilution assay. It is filed as functional. The conditions noted are these: MB188, 24 h. The essentials: as §1
The compound `COC(=O)[C@]1(C)CCC[C@]2(C)[C@H]3CCC(C)(/C=C/c4occc4C)O[C@]3(C)CC[C@H]21` (some centres not stated) returned an MIC above 128 mg/L.

In another assay the test system is Enterococcus casseliflavus. Description: Antibacterial activity against Vancomycin resistant Enterococcus casseliflavus MB159 after 24 hrs by microdilution assay. It is filed as functional. The conditions noted are these: MB159, 24 h. The gist of the method:
as §1
Compound `COC(=O)[C@]1(C)CCC[C@]2(C)[C@H]3CCC(C)(/C=C/c4occc4C)O[C@]3(C)CC[C@H]21` (some centres not stated) returned a minimal inhibitory concentration (MIC) of 309 µM (≈ 128 µg/mL).

Another assay deals with Staphylococcus haemolyticus. Description: Antibacterial activity against Methicillin-resistant Staphylococcus haemolyticus MB115 after 24 hrs by microdilution assay. It is filed as functional. The note with it: MB115, 24 h. The gist of the method: as §1
`COC(=O)[C@]1(C)CCC[C@]2(C)[C@H]3CCC(C)(/C=C/c4occc4C)O[C@]3(C)CC[C@H]21` (some centres not stated) showed a minimal inhibitory concentration (MIC) above 128 mg/L.
